{"data": "Measured values pooled from the literature", "note": "Each line is one published result; the experiments were not run side by side."}
{"Structure (SMILES)": "CC[C@@H](C)[C@@H](N)C(=O)OC[C@H]1O[C@@](C#N)(c2ccc3c(N)ncnn23)[C@H](O)[C@@H]1O", "tested on": "HEp-2", "test": "cell growth or viability, CCK-8", "setting": "5 days", "quantity": "CC50", "value": "> 100 µM"}
{"Structure (SMILES)": "CC(C)(N)COCC(=O)N1CCC[C@H](C(=O)NCc2nc(-c3ccc(C(F)(F)F)cc3)cs2)C1", "test": "metabolic stability", "system": "male Sprague-Dawley rat, liver microsomes", "setting": "0.5 µM", "quantity": "microsomal CLint", "value": "9.9 µL/min/mg"}
{"Structure (SMILES)": "N#C[C@@]1(c2ccc3c(N)ncnn23)O[C@H](COC(=O)c2ccccc2)[C@@H](O)[C@H]1O", "tested on": "HEp-2", "test": "cell growth or viability, CCK-8", "setting": "5 days", "quantity": "CC50", "value": "79.2 µM"}
{"Structure (SMILES)": "C[C@H]1[C@@H](C(=O)NCc2nc(-c3ccc(C#N)cc3)cs2)CCCN1C(=O)[C@H]1CCC(=O)O1", "test": "metabolic stability", "system": "male Sprague-Dawley rat, liver microsomes", "setting": "0.5 µM", "quantity": "microsomal CLint", "value": "24 µL/min/mg"}
{"Structure (SMILES)": "Cc1ncsc1-c1ccc(CNC(=O)[C@@H]2C[C@@H](O)CN2C(=O)[C@@H](NC(=O)COCCOCCn2cc(COc3ccc(-c4nc5cc(-c6ccccc6)ccn5c4Nc4ccc(C(=O)O)cc4)cc3)nn2)C(C)(C)C)cc1", "tested on": "MCF7", "test": "cell growth or viability", "setting": "72 h", "quantity": "CC50", "value": "74 µM"}
{"Structure (SMILES)": "NCCOCC(=O)N1CCC[C@H](C(=O)NCc2nc(-c3ccc(C(F)(F)F)cc3)cs2)C1", "test": "metabolic stability", "system": "male Sprague-Dawley rat, liver microsomes", "setting": "0.5 µM", "quantity": "microsomal CLint", "value": "< 3 µL/min/mg"}
{"Structure (SMILES)": "CCc1cc(=O)oc2cc(OC(CC)C(=O)c3ccccc3)ccc12 (stereo not shown)", "tested on": "TZM-bl", "test": "cell growth or viability, resazurin", "quantity": "CC50", "value": "> 12.5 µM"}
{"Structure (SMILES)": "COCC(=O)N1CCC[C@H](C(=O)NCc2nc(-c3ccc(C#N)cc3)cs2)C1", "test": "metabolic stability", "system": "human, liver microsomes", "setting": "0.5 µM", "quantity": "microsomal CLint", "value": "10 µL/min/mg"}
{"Structure (SMILES)": "O=C(O)COc1cccc(-c2nc(Nc3ccc4[nH]ncc4c3)c3ccccc3n2)c1", "tested on": "Solute carrier organic anion transporter family member 1B3 (SLCO1B3, Homo sapiens, UniProt Q9NPD5)", "test": "transporter uptake, inhibitor", "quantity": "IC50", "value": "1550 nM"}
{"Structure (SMILES)": "CCC(CC)COC(=O)[C@H](C)N[P@](=O)(OC[C@H]1O[C@@](C#N)(c2ccc3c(N)ncnn23)[C@H](O)[C@@H]1O)Oc1ccccc1", "tested on": "HEp-2", "test": "cell growth or viability, CCK-8", "setting": "5 days", "quantity": "CC50", "value": "2.95 µM"}
{"Structure (SMILES)": "COc1ccc2c(c1)CN(C(=O)CCN1CCC(Cc3ccccc3)CC1)CC[S@@+]2[O-]", "system": "male human, plasma", "setting": "intravenous, 0.05 mg/kg, healthy volunteers", "quantity": "clearance", "value": "203 mL/min"}
{"Structure (SMILES)": "Nc1ccn([C@@H]2O[C@H](CO)[C@@H](O)C2(F)F)c(=O)n1", "tested on": "MCF7", "test": "cell growth or viability, MTT", "setting": "10 µg/mL, 24 h", "quantity": "viability", "value": "20.7%"}
{"Structure (SMILES)": "CC(C)C(=O)OC[C@H]1O[C@@H](n2ccc(NO)nc2=O)[C@H](O)[C@@H]1O", "tested on": "HEp-2", "test": "cell growth or viability, CCK-8", "setting": "5 days", "quantity": "CC50", "value": "50.1 µM"}
